Key:
[1] = system: Mus musculus; assay: Toxicity in DBA/2 mouse allografted with mouse P388 cells assessed as change in body weight at 320 mg/kg/day, ip for 9 days compound administered through saline vehicle; type: organism-based; parameters: route intraperitoneal; details: in vivo, 216 h
Outline: (§1)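 DBA/2 mice bearing P388 lymphocytic leukemia received one intraperitoneal injection per day for 9 days, given in the vehicle named for each test (water/alcohol-based, saline or saline + Tween 80). Toxicity was noted during dosing alongside survival scoring (T/C, treated versus control mean survival time).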

[2] = system: Mus musculus; assay: Toxicity in DBA/2 mouse allografted with mouse P388 cells assessed as change in body weight at 160 mg/kg/day, ip for 9 days compound administered through saline vehicle; type: organism-based; parameters: route intraperitoneal; details: in vivo, 216 h; outline: as §1
[3] = system: Mus musculus; assay: Toxicity in DBA/2 mouse allografted with mouse P388 cells assessed as change in body weight at 80 mg/kg/day, ip for 9 days compound administered through saline vehicle; type: organism-based; parameters: route intraperitoneal; details: in vivo, 216 h; outline: as §1
[4] = system: Mus musculus; assay: Toxicity in DBA/2 mouse allografted with mouse P388 cells up to 320 mg/kg/day, ip for 9 days; type: organism-based; parameters: route intraperitoneal; details: in vivo, 216 h; outline: as §1
[5] = system: P388; assay: Antitumor activity against mouse P388 cells allografted in DBA/2 mouse assessed as host survival at 320 mg/kg/day, ip for 9 days compound administered through saline vehicle relative to control; type: functional; details: route intraperitoneal
Outline: (§2)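 P388 lymphocytic leukemia in DBA/2 mice. Dosing was one intraperitoneal injection per day for 9 days in the vehicle stated. […] Duplicate tests were run for some doses.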

[6] = system: P388; assay: Antitumor activity against mouse P388 cells allografted in DBA/2 mouse assessed as host survival at 160 mg/kg/day, ip for 9 days compound administered through saline vehicle relative to control; type: functional; details: route intraperitoneal; outline: as §2
[7] = system: P388; assay: Antitumor activity against mouse P388 cells allografted in DBA/2 mouse assessed as host survival at 80 mg/kg/day, ip for 9 days compound administered through saline vehicle relative to control; type: functional; details: route intraperitoneal; outline: as §2

COC1=C[C@]23CCCN2CCc2cc4c(cc2[C@@H]3[C@@H]1OC(=O)[C@@H](OC(=O)OCC(Cl)(Cl)Cl)c1ccccc1)OCO4
Activity [1]: -2.3 g
Activity [2]: 1.2 g
Activity [3]: -1 g
Activity [4]: Toxic
T/C [5]: 136%
T/C [6]: 154%
T/C [7]: 138%

From ChEMBL document CHEMBL3244241, “Synthesis of cephalotaxine esters and correlation of their structures with antitumor activity” (J Med Chem, 1977)
